Here are results for five compounds from the M2OR odorant receptor database.

Settings in all cases: stereoisomer not certain
The subject of experiment [1] is T1, O5AN1.
T1 sequence (whole entry): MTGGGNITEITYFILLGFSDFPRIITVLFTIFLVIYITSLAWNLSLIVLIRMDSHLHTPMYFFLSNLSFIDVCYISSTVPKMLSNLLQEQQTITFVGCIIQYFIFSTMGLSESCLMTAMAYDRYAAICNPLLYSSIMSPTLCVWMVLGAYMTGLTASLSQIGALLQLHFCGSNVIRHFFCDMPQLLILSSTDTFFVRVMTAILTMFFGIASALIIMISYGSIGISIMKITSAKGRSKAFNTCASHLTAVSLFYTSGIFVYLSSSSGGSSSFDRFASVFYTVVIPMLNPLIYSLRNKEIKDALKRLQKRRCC
The method, boiled down: (§1)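 Each receptor–molecule pair is labelled responsive or non-responsive (inactive) according to whether the original authors judged the measured signal statistically different from baseline. The data were taken from the main text and supplementary material of published papers and checked for typos and inconsistencies. Assay methods differed by source, with transient luciferase assays in mammalian cell lines being common.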

The target of experiment [2] is T2, OR10A2 (Homo sapiens) (UniProt Q9H208).
T2 sequence (whole entry): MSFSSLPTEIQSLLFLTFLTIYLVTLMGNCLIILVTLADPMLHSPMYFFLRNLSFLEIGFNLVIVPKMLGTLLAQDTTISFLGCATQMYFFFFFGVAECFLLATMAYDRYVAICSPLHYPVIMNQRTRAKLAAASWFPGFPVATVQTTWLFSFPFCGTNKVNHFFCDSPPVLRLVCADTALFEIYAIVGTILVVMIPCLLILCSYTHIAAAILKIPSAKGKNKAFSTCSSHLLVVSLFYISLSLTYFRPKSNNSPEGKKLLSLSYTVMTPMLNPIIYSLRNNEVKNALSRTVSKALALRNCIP
The method, boiled down:
as §1

Experiment [3] addresses T3, OR10A3 (Homo sapiens) (UniProt P58181).
T3 sequence (whole entry): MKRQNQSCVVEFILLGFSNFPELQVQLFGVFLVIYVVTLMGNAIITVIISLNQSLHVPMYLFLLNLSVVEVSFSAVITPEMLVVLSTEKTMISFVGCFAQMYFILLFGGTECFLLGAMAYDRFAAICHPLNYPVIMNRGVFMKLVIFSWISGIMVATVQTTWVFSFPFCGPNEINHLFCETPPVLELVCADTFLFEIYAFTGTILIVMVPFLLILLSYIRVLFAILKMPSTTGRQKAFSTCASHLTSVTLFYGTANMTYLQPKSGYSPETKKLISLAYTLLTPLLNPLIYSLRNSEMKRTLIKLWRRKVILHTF
The method, boiled down:
as §1

Experiment [4] concerns the target T4, OR10A4 (Homo sapiens) (UniProt Q9H209).
T4 sequence (whole entry): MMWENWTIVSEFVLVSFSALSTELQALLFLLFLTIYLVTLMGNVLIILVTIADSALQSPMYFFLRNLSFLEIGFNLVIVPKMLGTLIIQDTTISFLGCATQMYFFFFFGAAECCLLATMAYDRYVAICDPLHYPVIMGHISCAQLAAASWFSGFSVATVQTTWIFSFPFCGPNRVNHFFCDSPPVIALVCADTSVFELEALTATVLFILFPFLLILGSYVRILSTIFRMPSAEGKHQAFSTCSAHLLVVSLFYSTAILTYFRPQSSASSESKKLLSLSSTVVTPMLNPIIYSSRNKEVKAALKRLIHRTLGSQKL
The method, boiled down:
as §1

Experiment [5] concerns the target T5, OR10A5 (Homo sapiens) (UniProt Q9H207).
T5 sequence (whole entry): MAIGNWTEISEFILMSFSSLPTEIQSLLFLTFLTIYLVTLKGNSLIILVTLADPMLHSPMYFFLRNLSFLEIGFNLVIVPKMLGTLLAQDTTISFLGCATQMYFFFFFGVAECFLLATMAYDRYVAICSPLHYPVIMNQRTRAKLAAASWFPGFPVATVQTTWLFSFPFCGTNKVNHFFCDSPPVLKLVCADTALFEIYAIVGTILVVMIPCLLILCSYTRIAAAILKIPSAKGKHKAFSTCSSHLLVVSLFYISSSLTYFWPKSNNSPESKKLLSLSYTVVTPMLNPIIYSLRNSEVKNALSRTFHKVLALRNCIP
The essentials:
as §1

For experiment [6], the target named is T6, OR10A6 (Homo sapiens) (UniProt Q8NH74).
T6 sequence (whole entry): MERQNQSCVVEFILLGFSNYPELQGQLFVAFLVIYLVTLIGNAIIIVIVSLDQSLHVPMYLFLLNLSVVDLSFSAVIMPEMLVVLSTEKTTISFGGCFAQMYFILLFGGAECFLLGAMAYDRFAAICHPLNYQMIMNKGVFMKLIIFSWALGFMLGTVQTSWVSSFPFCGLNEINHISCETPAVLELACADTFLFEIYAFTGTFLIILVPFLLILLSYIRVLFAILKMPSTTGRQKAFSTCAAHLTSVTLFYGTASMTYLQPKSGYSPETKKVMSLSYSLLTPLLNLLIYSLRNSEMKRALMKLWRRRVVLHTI
The method, boiled down: as §1

In experiment [7] the target is T7, OR10A7 (Homo sapiens) (UniProt Q8NGE5).
T7 sequence (whole entry): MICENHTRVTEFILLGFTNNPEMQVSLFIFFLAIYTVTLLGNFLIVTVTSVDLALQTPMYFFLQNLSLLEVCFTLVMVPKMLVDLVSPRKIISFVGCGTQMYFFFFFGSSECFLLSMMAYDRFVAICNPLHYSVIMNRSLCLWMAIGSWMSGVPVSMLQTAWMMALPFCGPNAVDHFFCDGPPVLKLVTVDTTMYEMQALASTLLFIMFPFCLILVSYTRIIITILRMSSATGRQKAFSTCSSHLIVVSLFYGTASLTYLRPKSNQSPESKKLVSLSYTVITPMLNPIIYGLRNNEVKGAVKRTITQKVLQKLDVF
The essentials: as §1

In experiment [8] the target is T8, OR10AD1 (Homo sapiens) (UniProt Q8NGE0).
T8 sequence (whole entry): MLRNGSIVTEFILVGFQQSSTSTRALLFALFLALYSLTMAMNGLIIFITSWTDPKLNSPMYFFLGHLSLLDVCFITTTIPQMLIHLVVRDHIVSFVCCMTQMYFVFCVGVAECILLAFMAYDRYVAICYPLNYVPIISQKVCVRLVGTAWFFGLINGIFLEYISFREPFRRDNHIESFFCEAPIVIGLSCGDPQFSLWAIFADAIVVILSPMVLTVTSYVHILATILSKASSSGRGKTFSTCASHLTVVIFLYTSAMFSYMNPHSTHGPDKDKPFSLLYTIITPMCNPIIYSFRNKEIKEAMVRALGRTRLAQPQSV
The method, boiled down:
as §1

The target of experiment [9] is T9, OR10AG1 (Homo sapiens) (UniProt Q8NH19).
T9 sequence (whole entry): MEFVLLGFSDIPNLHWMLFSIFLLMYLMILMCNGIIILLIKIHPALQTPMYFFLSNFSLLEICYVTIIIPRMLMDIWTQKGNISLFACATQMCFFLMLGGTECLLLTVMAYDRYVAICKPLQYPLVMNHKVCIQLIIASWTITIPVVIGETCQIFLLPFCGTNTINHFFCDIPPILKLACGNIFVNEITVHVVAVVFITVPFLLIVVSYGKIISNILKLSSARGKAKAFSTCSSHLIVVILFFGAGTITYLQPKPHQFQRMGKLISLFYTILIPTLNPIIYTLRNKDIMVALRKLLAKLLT
The essentials: as §1

Experiment [10] has as its target T10, OR10C1 (Homo sapiens) (UniProt Q96KK4).
T10 sequence (whole entry): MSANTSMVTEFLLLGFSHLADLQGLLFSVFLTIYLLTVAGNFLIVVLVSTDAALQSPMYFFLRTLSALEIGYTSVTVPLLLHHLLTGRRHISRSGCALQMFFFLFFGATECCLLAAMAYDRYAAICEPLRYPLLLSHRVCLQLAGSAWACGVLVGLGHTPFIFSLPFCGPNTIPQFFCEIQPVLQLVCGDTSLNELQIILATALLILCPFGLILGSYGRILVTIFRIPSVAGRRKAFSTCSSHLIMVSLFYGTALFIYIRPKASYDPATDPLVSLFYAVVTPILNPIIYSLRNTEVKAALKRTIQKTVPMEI
The method, boiled down:
as §1

For experiment [11], the target named is T11, OR10D3 (Homo sapiens) (UniProt Q8NH80).
T11 sequence (whole entry): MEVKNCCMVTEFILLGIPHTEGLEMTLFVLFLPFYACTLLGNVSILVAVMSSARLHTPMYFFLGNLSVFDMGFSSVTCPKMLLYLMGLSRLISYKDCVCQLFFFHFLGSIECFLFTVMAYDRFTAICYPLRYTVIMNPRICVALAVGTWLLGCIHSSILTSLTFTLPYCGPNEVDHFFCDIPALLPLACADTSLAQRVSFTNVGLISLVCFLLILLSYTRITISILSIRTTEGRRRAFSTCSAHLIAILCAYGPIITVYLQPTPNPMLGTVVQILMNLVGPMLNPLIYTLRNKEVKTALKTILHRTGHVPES
The method, boiled down: as §1
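Also: active if original authors judged signal statistically different from baseline.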

Regarding `CCCCCCCCCCCCCC(C)=O`, the “odorant receptor agonist call” value in experiment [1] was “inactive”.
Same read-out and setting: as for `O=C1CCCCCCCCCCCCCC1`, the entry is “active”.
For the compound `CCCCCC(=O)C(C)C(C)=O` (stereo not drawn), the “odorant receptor agonist call” value in experiment [2], in experiment [3], in experiment [4], in experiment [5], in experiment [6] and in [7] was “inactive” throughout. For the same compound, the “odorant receptor agonist call” value in experiment [8], in [9], in experiment [10] and in experiment [11] was “inactive” each time.
In the case of `CC1CCCCCCCCCCCC(=O)C1` (stereo not drawn), the “odorant receptor agonist call” value in experiment [1] is “active”.
As to `CCCCC(S)C(C)CO` (stereo not drawn), the “odorant receptor agonist call” value in [2], in experiment [3], in experiment [4], in experiment [5], in experiment [6] and in experiment [7] was “inactive” throughout. Moreover, the “odorant receptor agonist call” value in experiment [8], in experiment [9], in [10] and in [11] was “inactive” in each case.
